Most compounds without a hit are left out; they make up all but 1.9% or so of the library.
PP1 inh = PP1-alpha phosphatase inhibitors, primary screen, counter-screen for PP5 inhibitor project, biochemical, fluorescence, OMFP substrate, single point; Serine/threonine-protein phosphatase PP1-alpha catalytic subunit (Homo sapiens), P62136; inhibition, % at 6.7 µM; purified PP1alpha; 320,000 compounds, 0.9% hits;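 active means inhibition above the mean inhibition of all tested compounds plus 3 SD, computed separately for each screening campaign, cut at about 15% in these data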
PP5 primary = PP5 phosphatase inhibitors, primary screen, biochemical, fluorescence. Serine/threonine-protein phosphatase 5 (Homo sapiens), P53041. purified PP5c, OMFP substrate fluorescence. inhibition, % at 6.7 µM. 320,000 compounds, 0.18% hits. AID 1987, 2009;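 active means inhibition above the campaign's mean inhibition across all tested compounds plus 3 SD, cut at about 9.5% in these data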;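 further: 0% = DMSO only and 100% = 100 µM cantharidin control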
HIF activator = HIF pathway transcriptional activators, primary screen, cell-based, U2OS HRE-luciferase, luminescence; AID 1910, 2009; U2OS HRE-luciferase reporter; normalized: DMSO 0%, desferrioxamine 100%; activation, % at 7.5 µM (by protocol); 300,000 compounds, 0.32% hits;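 active means mean activation of at least 10% of the iron chelator positive control signal, with at least half of replicates also reaching 10%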
FID counter = compounds displacing fluorescent DNA intercalator, primary screen, artefact control for HCV NS3 helicase inhibitor project, biochemical, FID fluorescence; inhibition, % at 7.9 µM; 290,000 compounds, 0.17% hits; DNA fluorescent intercalator displacement; in the data active means inhibition above about 37%;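 further: 0% = vehicle and 100% = reference compound; higher means more ethidium bromide displaced from hairpin DNA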
NS3 helicase inh = inhibitors of HCV NS3 helicase, primary screen, biochemical, Cy5 molecular beacon fluorescence | NS3 helicase DNA unwinding | inhibition, % at 10.9 µM | 290,000 compounds, 0.56% hits | AID 1800, 2009;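 active means inhibition above the mean of all tested compounds plus 3 SD, set per campaign, cut at about 35% in these data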;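 further: 0% = DMSO wells and 100% = thioflavine S control wells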
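Test system: hepatitis C virus NS3 helicase domain fragment enzyme. Also added: annealed dual-labelled DNA beacon duplex, ATP-started. Timing: 60 min unwinding reaction at 25 °C after ATP addition. Technique: Cy5 fluorescence. Measure: % inhibition of unwinding.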
Numbers without * were called inactive; . = no result given.

SMILES	PP1 inh	PP5 primary	HIF activator	FID counter	NS3 helicase inh
O=C(C1=C(O)C(=O)N(CCCN2CCOCC2)C1c1ccc(Cl)cc1)c1cc2ccccc2o1 (stereo not given)	16*	3	0	-42	8
Cc1ccc(Nc2ncnc(N)n2)cc1C	-1	0	0	-1	-2
CN=C1NN=C(c2cc(C)n(-c3ccc(Cl)cc3)c2C)CS1	9	2	0	-12	-4
Cc1nn(-c2ccccc2)c2[nH]c(=O)c(CNCc3ccc4c(c3)OCO4)cc12	-3	-2	-3	9	-1
Cc1ccn2c(NC3CCCCC3)c(-c3cccc(-c4cccc(Cl)c4)c3)nc2c1	17*	3	-8	.	.
CCOc1cc2nc(-c3ccc(OC)c(OC)c3)nc(NCCCN3CCOCC3)c2cc1OC	3	5	0	43*	6
O=C(NC(=S)NCC1CCCO1)c1ccccc1[N+](=O)[O-] (stereo not given)	-3	3	0	7	-6
COC(=O)C(NC(=O)c1c(C)nn(C)c1Cl)c1ccccc1 (stereo not given)	-1	0	609*	-4	-21
COc1ccc(Cl)cc1NC(=O)CSc1nnc(Cc2ccc(C)cc2)c(=O)[nH]1	0	2	0	.	.
O=C(CCC(=O)Nc1ccc(F)cc1)N/N=C/c1ccccc1O	-5	3	4	1	5
C#CCOCCOCCOCCNc1nc(N2CCN(C(=O)CCCCCCCCCCNC(=O)Cn3cc(C[C@@H](C)O)nn3)CC2)nc(N2CCN(C(=O)CCCCCCCCCCNC(=O)[C@H](CCCN=C(N)N)n3cc(C[C@@H](C)CC)nn3)CC2)n1	11	5	-3	.	.
Nc1ccc2c(c1)OC1(CCCCC1)O2	.	.	0	-1	5
CCn1c(SCC(=O)Nc2nncs2)nnc1-c1ccco1	1	1	34*	-7	4
CC1(C)C(/C=C/C=C/C=C/C=C2\N(CCCCS(=O)(=O)O)c3ccc4ccccc4c3C2(C)C)=[N+](CCCCS(=O)(=O)[O-])c2ccc3ccccc3c21	59*	3	.	.	.
Cc1ccc2[nH]c3nc(N/N=C/c4cccc(O)c4)nnc3c2c1	16*	3	3	1	-26
CC1CCN(S(=O)(=O)c2ccc(C(=O)Nc3nnc(-c4ccccn4)o3)cc2)CC1	17*	4	0	-47	8
CCC1CCc2sc(C(=O)NCc3ccccn3)cc2C1 (stereo not given)	-1	1	22*	-34	-8
Cc1nnc(SCC(=O)NC2CCCCC2)n(N)c1=O	-5	-2	0	0	-3
CC(OC(=O)CSc1ccc(F)cc1)C(=O)NC1(C#N)CCCCC1 (stereo not given)	-3	3	-1	-13	-5
CCN(CC)c1ccc2c(Cl)c(Br)c(=O)oc2c1	2	3	14*	-4	12
O=C1C(=O)c2ccccc2C(O)=C1c1cccc([N+](=O)[O-])c1	0	1	23*	-1	11
CC(C)[C@H](NC(=O)[C@H](Cc1ccccc1)n1c(=O)[nH]c2ccccc2c1=O)C(=O)N1CCC[C@H]1C(=O)O	-4	3	0	-35	-6
